Assay results from ChEMBL document CHEMBL1152867, “Targeting QseC signaling and virulence for antibiotic development” (Science, 2008).
Activity calls are given as the source filed them. The rule behind the calls is not given here.

How the values were obtained:
[1] = target: Beta-3 adrenergic receptor (Homo sapiens) (UniProt P13945); test: Activation of human beta-3-adrenergic receptor expressed in HEK293 cells assessed as cAMP release at 5 uM; assay type: functional, cell-based
Summary of the method: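 Live HEK293 cells carried an EPAC-based cAMP BRET reporter and expressed endogenous β2 or exogenous β1 or β3 adrenergic receptors. Cells were exposed to test compound alone at 5 μM. Values are means of triplicates, representative of 3 experiments.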

[2] = Cmax in CD1 mouse at 20 mg/kg, iv administered as bolus dose; assay type: ADME, organism-based; set-up: dose 20 mg/kg, route intravenous; settings: in vivo
Summary of the method: (§1)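 Groups of three were bled terminally by cardiac puncture at set times. Plasma was acetonitrile-precipitated with internal standard and quantified by electrospray LC/MS/MS against a plasma standard curve (10-1000 ng/ml). Noncompartmental analysis was used.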

[3] = Terminal half life in CD1 mouse at 20 mg/kg, iv administered as bolus dose; assay type: ADME, organism-based; set-up: dose 20 mg/kg, route intravenous; settings: in vivo, read-out: beta t1/2; summary of the method: as §1
Escherichia coli [4] = test: Inhibition of [3H]norepinephrine binding to Escherichia coli Qsec at 5 pM by liposome-based scintillation counting assay
Summary of the method: (§2)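 Liposomes reconstituted with QseC were loaded with tritiated norepinephrine (5 μM) by freeze-thaw in liquid N2 and held 10 min at room temperature, so unbound signal could diffuse out. They were pelleted at 12,000g for 5 min and counted for tritium. Counts were normalized to liposomes loaded with 5 μM tyrosine. Compound was tested at 5 pM and 5 fM.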

Escherichia coli [5] = test: Inhibition of [3H]norepinephrine binding to Escherichia coli Qsec at 5 fM by liposome-based scintillation counting assay; summary of the method: as §2
Escherichia coli [6] = test: Inhibition of AI3-induced Qsec-dependent virulence gene eae expression in Escherichia coli at 5 pM by quantitative real-time PCR; assay type: functional, organism-based
Escherichia coli [7] = test: Inhibition of AI3-induced Qsec-dependent virulence gene flhDC expression in Escherichia coli at 5 pM by quantitative real-time PCR; assay type: functional, organism-based
Escherichia coli [8] = test: Inhibition of epinephrine-induced EspA protein secretion in Escherichia coli 8624 at 5 pM by Western blot; assay type: functional, organism-based
Summary of the method: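 Secreted proteins in cell-free supernatant were TCA-precipitated and immunoblotted with rabbit polyclonal anti-EspA and anti-EspB, with ECL detection.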

Escherichia coli [9] = test: Bactericidal activity against Escherichia coli 8624 at 1 uM; assay type: functional, organism-based
Escherichia coli [10] = test: Antibacterial activity against Escherichia coli infected in New Zealand white rabbit assessed as inhibition of bacterial colonization in ileum at 20 mg/kg pretreated before 3 hrs of bacterial challenge; assay type: functional, organism-based; set-up: dose 20 mg/kg
Escherichia coli [11] = test: Antibacterial activity against Escherichia coli infected in New Zealand white rabbit assessed as inhibition of bacterial colonization in cecum at 20 mg/kg administered along with bacterial challenge; assay type: functional, organism-based; set-up: dose 20 mg/kg; settings: Caecum
Escherichia coli [12] = test: Antibacterial activity against Escherichia coli infected in New Zealand white rabbit assessed as inhibition of bacterial colonization in cecum at 20 mg/kg administered 24 hrs post-bacterial challenge; assay type: functional, organism-based; set-up: dose 20 mg/kg; settings: Caecum
Salmonella typhimurium [13] = test: Bacteriostatic activity against Salmonella Typhimurium SL1344 at 1 uM in presence of epinephrine; assay type: functional, organism-based; settings: Salmonella enterica subsp. enterica serovar Typhimurium str. SL1344
Salmonella typhimurium [14] = test: Antibacterial activity against Salmonella Typhimurium SL1344 infected in 129x1/SvJ mouse assessed as reduction of bacterial CFU in liver at 20 mg/kg, po after 48 hrs relative to control; assay type: functional
Salmonella typhimurium [15] = test: Inhibition of norepinephrine-induced virulence gene sifA expression in Salmonella Typhimurium at 5 pM; assay type: functional, organism-based; settings: Salmonella enterica subsp. enterica serovar Typhimurium
[16] = tested on: Francisella tularensis subsp. tularensis SCHU S4; test: Inhibition of virulence gene qseC expression in Francisella tularensis SCHU S4 at 5 pM by quantitative real-time PCR; assay type: functional, organism-based
[17] = Clearance in CD1 mouse at 20 mg/kg, po; assay type: ADME, organism-based; set-up: dose 20 mg/kg, route oral; settings: in vivo
Summary of the method: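 Terminal cardiac bleeds were taken in groups of three at set times. Plasma was acetonitrile-precipitated with internal standard and analysed by LC/MS/MS against a spiked-plasma standard curve. Parameters came from noncompartmental analysis.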

[18] = Oral bioavailability in CD1 mouse at 20 mg/kg; assay type: ADME, organism-based; settings: in vivo
Summary of the method: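 Female CD-1 mice received 20 mg/kg either as an i.v. bolus or by oral gavage, in the same DMSO/PEG400/Tween 80/bicarbonate pH 9 vehicle. Plasma levels were measured by LC/MS/MS. Bioavailability = AUCoral/AUCiv × Doseiv/Doseoral, using noncompartmental AUCs.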

[19] = AUC in CD1 mouse at 5 mg/kg, iv administered as bolus dose; assay type: ADME, organism-based; set-up: dose 5 mg/kg, route intravenous; settings: plasma; summary of the method: as §1
[20] = tested on: Francisella tularensis subsp. tularensis SCHU S4; test: Inhibition of virulence gene mip expression in Francisella tularensis SCHU S4 at 5 pM by quantitative real-time PCR; assay type: functional, organism-based
[21] = tested on: Francisella tularensis subsp. tularensis SCHU S4; test: Antibacterial activity against Francisella tularensis SCHU S4 infected C3H HeN mouse assessed as survival at 20 mg/kg, po administered single dose 3 hrs post-bacterial measured after 9 days; assay type: functional
Mus musculus [22] = test: Toxicity in CD1 mouse assessed as change in lung weight at 20 mg/kg, po administered daily once for 5 days measured 3 days after final dose; assay type: organism-based; set-up: dose 20 mg/kg, route oral; settings: in vivo, 72 h
Summary of the method: (§3)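 Female CD-1 mice (~22 g), three per group, given 20 mg/kg by oral gavage once daily for 5 days. Vehicle-only mice served as controls. Animals were weighed and observed daily. Three days after the last dose they were weighed and sacrificed. Blood was taken for chemistry and complete blood counts, and organs were weighed.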

Mus musculus [23] = test: Toxicity in CD1 mouse assessed as change in liver weight at 20 mg/kg, po administered daily once for 5 days measured 3 days after final dose; assay type: organism-based; set-up: dose 20 mg/kg, route oral; settings: in vivo, 72 h; summary of the method: as §3
Mus musculus [24] = test: Toxicity in CD1 mouse assessed as triglyceride levels at 20 mg/kg, po administered daily once for 5 days measured 3 days after final dose; assay type: organism-based; set-up: dose 20 mg/kg, route oral; settings: in vivo, 72 h; summary of the method: as §3
Mus musculus [25] = test: Toxicity in CD1 mouse assessed as aspartate transaminase levels at 20 mg/kg, po administered daily once for 5 days measured 3 days after final dose; assay type: organism-based; set-up: dose 20 mg/kg, route oral; settings: in vivo, 72 h
Mus musculus [26] = test: Toxicity in CD1 mouse assessed as total bilirubin levels at 20 mg/kg, po administered daily once for 5 days measured 3 days after final dose; assay type: organism-based; set-up: dose 20 mg/kg, route oral; settings: in vivo, 72 h; summary of the method: as §3
Mus musculus [27] = test: Toxicity in CD1 mouse assessed as serum total protein levels at 20 mg/kg, po administered daily once for 5 days measured 3 days after final dose; assay type: organism-based; set-up: dose 20 mg/kg, route oral; settings: in vivo, 72 h; summary of the method: as §3
Mus musculus [28] = test: Toxicity in CD1 mouse assessed as calcium levels at 20 mg/kg, po administered daily once for 5 days measured 3 days after final dose; assay type: organism-based; set-up: dose 20 mg/kg, route oral; settings: in vivo, 72 h; summary of the method: as §3
Mus musculus [29] = test: Toxicity in CD1 mouse assessed as urea nitrogen levels at 20 mg/kg, po administered daily once for 5 days measured 3 days after final dose; assay type: organism-based; set-up: dose 20 mg/kg, route oral; settings: in vivo, 72 h; summary of the method: as §3
Mus musculus [30] = test: Toxicity in CD1 mouse assessed as albumin levels at 20 mg/kg, po administered daily once for 5 days measured 3 days after final dose; assay type: organism-based; set-up: dose 20 mg/kg, route oral; settings: in vivo, 72 h
Mus musculus [31] = test: Toxicity in CD1 mouse assessed as WBC counts at 20 mg/kg, po administered daily once for 5 days measured 3 days after final dose; assay type: organism-based; set-up: dose 20 mg/kg, route oral; settings: in vivo, 72 h
Mus musculus [32] = test: Toxicity in CD1 mouse assessed as neutrophil counts at 20 mg/kg, po administered daily once for 5 days measured 3 days after final dose; assay type: organism-based; set-up: dose 20 mg/kg, route oral; settings: in vivo, 72 h; summary of the method: as §3
Mus musculus [33] = test: Toxicity in CD1 mouse assessed as hemoglobin levels at 20 mg/kg, po administered daily once for 5 days measured 3 days after final dose; assay type: organism-based; set-up: dose 20 mg/kg, route oral; settings: in vivo, 72 h; summary of the method: as §3
Mus musculus [34] = test: Toxicity in CD1 mouse assessed as hematocrit content at 20 mg/kg, po administered daily once for 5 days measured 3 days after final dose; assay type: organism-based; set-up: dose 20 mg/kg, route oral; settings: in vivo, 72 h; summary of the method: as §3
[35] = tested on: Francisella tularensis subsp. tularensis SCHU S4; test: Bacteriostatic activity against Francisella tularensis SCHU S4 at 1 uM in presence of epinephrine; assay type: functional, organism-based

Sequence of Beta-3 adrenergic receptor (Homo sapiens) (P13945 whole entry, looked up): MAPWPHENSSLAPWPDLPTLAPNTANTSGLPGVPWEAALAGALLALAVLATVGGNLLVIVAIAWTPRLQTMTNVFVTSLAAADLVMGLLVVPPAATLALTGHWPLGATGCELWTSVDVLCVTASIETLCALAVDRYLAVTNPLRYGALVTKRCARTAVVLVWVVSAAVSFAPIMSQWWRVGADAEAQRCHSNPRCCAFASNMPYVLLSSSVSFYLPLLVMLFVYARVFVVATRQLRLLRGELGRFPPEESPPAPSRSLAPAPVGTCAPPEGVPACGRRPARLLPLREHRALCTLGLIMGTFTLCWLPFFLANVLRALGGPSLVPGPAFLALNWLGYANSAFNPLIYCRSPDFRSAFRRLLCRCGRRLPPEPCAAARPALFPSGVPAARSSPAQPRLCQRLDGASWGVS

For `O=S(=O)(Nc1ccccc1)c1ccc(NC(=S)Nc2ccccc2)cc1`, the Activity [1] was “inactive”, the Cmax [2] was 4750 ng/mL and the half-life [3] was 5.65 h. For the same compound, the Activity (Escherichia coli [4]) was “Active”, the Activity (Escherichia coli [5]) was “inactive” and the Activity (Escherichia coli [6]) was “Active”. For the same compound, the Activity (Escherichia coli [7]) was “Active”, the Activity (Escherichia coli [8]) was “Active” and the Activity (Escherichia coli [9]) was “inactive”. The Activity (Escherichia coli [10]) was “inactive”, the Activity (Escherichia coli [11]) was “inactive” and the Activity (Escherichia coli [12]) was “inactive”. For the same compound, the Activity (Salmonella typhimurium [13]) was “inactive”, the “fold change (FC)” value (Salmonella typhimurium [14]) was 10 and the Activity (Salmonella typhimurium [15]) was “Active”. For the same compound, the Activity [16] was “Active”, the CL/F [17] was 2.34 mL/min and the bioavailability [18] was 69.3%. The AUC [19] was 1090 ng·h/mL, the Activity [20] was “Active” and the Activity [21] was 80%. For the same compound, the Activity (Mus musculus [22]) was “Non-toxic”, the Activity (Mus musculus [23]) was “Non-toxic” and the Activity (Mus musculus [24]) was 99.3 mg/dL. For the same compound, the Activity (Mus musculus [25]) was 120.3 U/L, the Activity (Mus musculus [26]) was 0.2 mg/dL and the Activity (Mus musculus [27]) was 4.4 g/dL. For the same compound, the Activity (Mus musculus [28]) was 9.6 mg/dL, the Activity (Mus musculus [29]) was 19 mg/dL and the Activity (Mus musculus [30]) was 2.6 g/dL. The Activity (Mus musculus [31]) was 1.5 K/uL, the Activity (Mus musculus [32]) was 9.3% and the Activity (Mus musculus [33]) was 12 g/dL. The Activity (Mus musculus [34]) was 38.5% and the Activity [35] was “inactive”.
